Laboratory results published in ChEMBL document CHEMBL2440101, “Total syntheses and cytotoxicity of kealiiquinone, 2-deoxy-2-aminokealiiquinone and analogs” (Bioorg Med Chem Lett, 2013).
pIC50: −log10 of the molar value.

tested on: MCF7; assay: Cytotoxicity against human MCF7 cells after 96 hrs by MTT assay; format: functional, cell-based; conditions: MCF7, 96 h
How it was run: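 MCF7 breast cancer cells; MTT growth assay with cisplatin as positive control. IC50 taken from cytotoxicity (concentration-response) plots and reported with SEM.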

First: COC1=C(OC)C(=O)c2c(cc3c([nH]c(=O)n3C)c2-c2ccc(OC)cc2)C1=O
Second: COC1=C(OC)C(=O)c2c(cc3c(nc(N)n3C)c2-c2ccc(OC)cc2)C1=O
The pIC50 of the first is 0.32 log units lower: 4.04 for the first, 4.36 for the second. The second is the more potent here.

`COc1ccc(-c2c3cc(OC)c(OC)cc3cc3c2nc(N)n3C)cc1` and `COc1ccc(-c2c3cc(OC)c(OC)cc3cc3c2ncn3C)cc1` are within 0.2 log units of each other in pIC50: 4.54 for the first, 4.55 for the second.

Compared with `COc1ccc(-c2c3nc(N)n(C)c3cc3cc(OC)c(OC)c(OC)c23)cc1`, `COc1ccc(-c2c3cc(OC)c(OC)c(OC)c3cc3c2nc(N)n3C)cc1` is higher in pIC50: under 4.00 for the first, 4.64 for the second. The second is the more potent here.

Going from `COc1ccc(-c2c3cc(OCc4ccccc4)c(OC)cc3cc3c2ncn3C)cc1` to `COc1ccc(-c2c3cc(O)c(OC)cc3cc3c2ncn3C)cc1`, the pIC50 falls from 4.04 to under 4.00.

`COc1ccc(-c2c3ncn(C)c3cc3cc(OC)c(OC)c(OC)c23)cc1` and `COc1ccc(-c2c3cc(OC)c(OC)c(OC)c3cc3c2ncn3C)cc1` are within 0.2 log units of each other in pIC50: 4.00 for the first, 4.17 for the second.

`COC1=C(OC)C(=O)c2c(cc3c(ncn3C)c2-c2ccc(OC)cc2)C1=O` and `COc1ccc(-c2c3[nH]c(=O)n(C)c3cc3cc(OC)c(OC)c(OC)c23)cc1` are within 0.2 log units of each other in pIC50: 4.39 for the first, 4.52 for the second.

For `COc1ccc(-c2c3cc(O)c(OC)cc3cc3c2[nH]c(=N)n3C)cc1` [KEALIININE A], the pIC50 was 4.63.
